Laboratory results as given in ChEMBL document CHEMBL1142888, “Synthesis, antimicrobial, and anti-inflammatory activities of novel 2-(1-adamantyl)-5-substituted-1,3,4-oxadiazoles and 2-(1-adamantylamino)-5-substituted-1,3,4-thiadiazoles” (2007).
Values after ≈ are worked out from the molar mass of the structure shown.

Experiments:
Assay type in all cases: functional
Pseudomonas aeruginosa = assay: Antimicrobial activity against Pseudomonas aeruginosa IFO 3448 at 200 ug/disc; conditions: read-out: IZ
Escherichia coli [1] = assay: Antimicrobial activity against Escherichia coli IFO 3301 at 200 ug/disc after 24 hrs; conditions: IFO 3301, 24 h, read-out: IZ
Rattus norvegicus [2] = assay: Antiinflammatory effect on carrageenan-induced paw oedema Sprague-Dawley rat assessed as reduction of paw oedema at 40 mg/kg, ip; set-up: scale not given: the % may be the effect or the level left; conditions: route intraperitoneal
Summary of the method: (§1)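 Rats in groups of five, acclimatised two days, given compound (20, 40, 60 mg/kg) or indomethacin (10 mg/kg) i.p. as suspension in 1 ml 0.5% aqueous carboxymethyl cellulose 1 h before 0.1 ml 1% carrageenin in saline into right hind plantar tissue; left paw got saline. Paw volume by water plethysmometer at 4 h; % protection vs vehicle control; mean ± S.E.M., Student's t test.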

Rattus norvegicus [3] = assay: Antiinflammatory effect on carrageenan-induced paw oedema Sprague-Dawley rat assessed as reduction of paw oedema at 20 mg/kg, ip; set-up: scale not given: the % may be the effect or the level left; conditions: route intraperitoneal; summary of the method: as §1
Bacillus subtilis [4] = assay: Antimicrobial activity against Bacillus subtilis IFO 3007 at 200 ug/disc after 24 hrs; conditions: IFO 3007, 24 h, read-out: IZ
Staphylococcus aureus [5] = assay: Antimicrobial activity against Staphylococcus aureus IFO 3060 at 200 ug/disc after 24 hrs; conditions: IFO 3060, 24 h, read-out: IZ
Candida albicans [6] = assay: Antimicrobial activity against Candida albicans IFO 0583 at 200 ug/disc after 48 hrs; conditions: IFO 0583, 48 h, read-out: IZ
Rattus norvegicus [7] = assay: Antiinflammatory effect on carrageenan-induced paw oedema Sprague-Dawley rat assessed as reduction of paw oedema at 60 mg/kg, ip; set-up: scale not given: the % may be the effect or the level left; conditions: route intraperitoneal; summary of the method: as §1
Bacillus subtilis [8] = assay: Antimicrobial activity against Bacillus subtilis IFO 3007 after 24 hrs; conditions: IFO 3007, 24 h
Candida albicans [9] = assay: Antimicrobial activity against Candida albicans IFO 0583 after 48 hrs; conditions: IFO 0583, 48 h
Staphylococcus aureus [10] = assay: Antimicrobial activity against Staphylococcus aureus IFO 3060 after 24 hrs; conditions: IFO 3060, 24 h
Escherichia coli [11] = assay: Antimicrobial activity against Escherichia coli IFO 3301 after 24 hrs; conditions: IFO 3301, 24 h
Candida albicans [12] = assay: Antimicrobial activity against Candida albicans IFO 0583 at 100 ug/disc after 48 hrs; conditions: IFO 0583, 48 h, read-out: IZ
Rattus norvegicus [13] = assay: Antiinflammatory effect on carrageenan-induced paw oedema Sprague-Dawley rat assessed as reduction of paw oedema at 10 mg/kg, ip; set-up: scale not given: the % may be the effect or the level left; conditions: route intraperitoneal; summary of the method: as §1

Row | SMILES | zone of inhibition at 200 µg/disc (Pseudomonas aeruginosa) | zone of inhibition at 200 µg/disc (Escherichia coli [1]) | Activity (Rattus norvegicus [2]) | Activity (Rattus norvegicus [3]) | zone of inhibition at 200 µg/disc (Bacillus subtilis [4]) | zone of inhibition at 200 µg/disc (Staphylococcus aureus [5]) | zone of inhibition at 200 µg/disc (Candida albicans [6]) | Activity (Rattus norvegicus [7]) | MIC (Bacillus subtilis [8]) | MIC (Candida albicans [9]) | MIC (Staphylococcus aureus [10]) | MIC (Escherichia coli [11]) | zone of inhibition at 100 µg/disc (Candida albicans [12]) | Activity (Rattus norvegicus [13])
1 | O=[N+]([O-])c1cc(-c2nnc(C34CC5CC(CC(C5)C3)C4)o2)cc([N+](=O)[O-])c1 | < 10 mm | < 10 mm | 5.22% | 4.16% | < 10 mm | < 10 mm | < 10 mm | 3.66% |  |  |  |  |  | 
2 | O=[N+]([O-])c1ccc(-c2nnc(C34CC5CC(CC(C5)C3)C4)o2)c(Cl)c1 | 10 mm | 10 mm | 21.65% | 19.69% | 14 mm | < 10 mm | < 10 mm | 19.34% |  |  |  |  |  | 
3 | c1csc(-c2nnc(C34CC5CC(CC(C5)C3)C4)o2)c1 | 12 mm | 11 mm | 49.77% | 35.95% | 18 mm | 14 mm | 16 mm | 63.72% | 2 µg/mL (≈ 6.98 µM) | 2 µg/mL (≈ 6.98 µM) |  |  |  | 
4 | c1ccc(-c2nnc(NC34CC5CC(CC(C5)C3)C4)s2)cc1 | < 10 mm | 12 mm | 34.05% | 19.69% | < 10 mm | < 10 mm | < 10 mm | 33.53% |  |  |  |  |  | 
5 | Clc1ccc(-c2nnc(NC34CC5CC(CC(C5)C3)C4)s2)cc1 | < 10 mm | 12 mm | 37.02% | 21.63% | 16 mm | 18 mm | < 10 mm | 37.11% |  |  | 2 µg/mL (≈ 5.78 µM) |  |  | 
6 | Brc1ccc(-c2nnc(NC34CC5CC(CC(C5)C3)C4)s2)cc1 | < 10 mm | < 10 mm | 13.38% | 12.51% | < 10 mm | < 10 mm | < 10 mm | 14.16% |  |  |  |  |  | 
7 | c1csc(-c2nnc(NC34CC5CC(CC(C5)C3)C4)s2)c1 | < 10 mm | < 10 mm | 28.62% | 15.43% | 10 mm | < 10 mm | < 10 mm | 37.52% |  |  |  |  |  | 
8 | Fc1ccc(-c2nnc(C34CC5CC(CC(C5)C3)C4)o2)cc1 | < 10 mm | < 10 mm | 29.15% | 11.72% | 12 mm | < 10 mm | < 10 mm | 38.62% |  |  |  |  |  | 
9 | Clc1ccc(-c2nnc(C34CC5CC(CC(C5)C3)C4)o2)cc1 | < 10 mm | 10 mm | 44.66% | 34.5% | 13 mm | < 10 mm | < 10 mm | 50.71% |  |  |  |  |  | 
10 | O=C(NNC(=S)NC12CC3CC(CC(C3)C1)C2)c1ccc(F)cc1 | < 10 mm | < 10 mm |  |  | 13 mm | < 10 mm | < 10 mm |  |  |  |  |  |  | 
11 | O=C(NNC(=S)NC12CC3CC(CC(C3)C1)C2)c1ccc(Cl)cc1 | < 10 mm | < 10 mm |  | 9.11% | 13 mm | < 10 mm | < 10 mm |  |  |  |  |  |  | 
12 | O=C(NNC(=S)NC12CC3CC(CC(C3)C1)C2)c1ccc([N+](=O)[O-])cc1 | 15 mm | 19 mm |  | 0.76% | 24 mm | 20 mm | < 10 mm |  | 0.5 µg/mL (≈ 1.34 µM) |  | 1 µg/mL (≈ 2.67 µM) | 2 µg/mL (≈ 5.34 µM) |  | 
13 | O=C(NNC(=S)NC12CC3CC(CC(C3)C1)C2)C12CC3CC(CC(C3)C1)C2 | < 10 mm | < 10 mm | 13.08% | 11.34% | < 10 mm | < 10 mm | 16 mm | 10.12% |  | 4 µg/mL (≈ 10.3 µM) |  |  |  | 
14 | O=C(NNC(=S)NC12CC3CC(CC(C3)C1)C2)c1ccc(Br)cc1 | < 10 mm | < 10 mm | 2.34% |  | 10 mm | < 10 mm | < 10 mm |  |  |  |  |  |  | 
15 | O=C(NNC(=S)NC12CC3CC(CC(C3)C1)C2)c1cccs1 | < 10 mm | 10 mm | 2.16% | 0.96% | 18 mm | < 10 mm | < 10 mm |  | 4 µg/mL (≈ 11.9 µM) |  |  |  |  | 
16 | Fc1ccc(-c2nnc(NC34CC5CC(CC(C5)C3)C4)s2)cc1 | < 10 mm | 10 mm | 35.55% | 18.02% | 10 mm | 14 mm | < 10 mm | 39.35% |  |  |  |  |  | 
17 | O=[N+]([O-])c1ccc(-c2nnc(NC34CC5CC(CC(C5)C3)C4)s2)cc1 | 12 mm | 17 mm | 10.1% | 9.11% | 18 mm | 16 mm | < 10 mm | 10.74% | 2 µg/mL (≈ 5.61 µM) |  | 2 µg/mL (≈ 5.61 µM) | 1 µg/mL (≈ 2.81 µM) |  | 
18 | C1C2CC3CC1CC(Nc1nnc(C45CC6CC(CC(C6)C4)C5)s1)(C2)C3 |  | < 10 mm | 39.65% | 31.6% | < 10 mm | < 10 mm | 18 mm | 44.14% |  | 2 µg/mL (≈ 5.41 µM) |  |  |  | 
19 | c1ccc(-c2nnc(C34CC5CC(CC(C5)C3)C4)o2)cc1 | < 10 mm | < 10 mm | 31.28% | 23.16% | < 10 mm | < 10 mm | < 10 mm | 34.5% |  |  |  |  |  | 
20 | Brc1ccc(-c2nnc(C34CC5CC(CC(C5)C3)C4)o2)cc1 | < 10 mm | < 10 mm | 13.15% | 11.6% | 14 mm | < 10 mm | < 10 mm | 13.01% |  |  |  |  |  | 
21 | O=[N+]([O-])c1ccc(-c2nnc(C34CC5CC(CC(C5)C3)C4)o2)cc1 | < 10 mm | < 10 mm | 13.56% | 9.92% | < 10 mm | < 10 mm | < 10 mm | 12.08% |  |  |  |  |  | 
22 | C1C2CC3CC1CC(c1nnc(C45CC6CC(CC(C6)C4)C5)o1)(C2)C3 | < 10 mm | < 10 mm | 68.97% | 44.27% | < 10 mm | < 10 mm | 10 mm | 71.52% |  |  |  |  |  | 
23 | COc1ccc(-c2nnc(C34CC5CC(CC(C5)C3)C4)o2)cc1OC | < 10 mm | 12 mm | 53.61% | 36.73% | 24 mm | 18 mm | < 10 mm | 70.2% | 0.5 µg/mL (≈ 1.47 µM) |  | 2 µg/mL (≈ 5.88 µM) |  |  | 
24 | O=C(NNC(=S)NC12CC3CC(CC(C3)C1)C2)c1ccccc1 | < 10 mm | 16 mm | 1.8% | 2.32% | 22 mm | < 10 mm | < 10 mm |  | 1 µg/mL (≈ 3.04 µM) |  |  | 4 µg/mL (≈ 12.1 µM) |  | 
25 | Clc1ccccc1C(c1ccccc1)(c1ccccc1)n1ccnc1 [CLOTRIMAZOLE] |  |  |  |  |  |  |  |  |  | 2 µg/mL (≈ 5.8 µM) |  |  | 21 mm | 
26 | COc1ccc2c(c1)c(CC(=O)O)c(C)n2C(=O)c1ccc(Cl)cc1 [INDOMETHACIN] |  |  |  |  |  |  |  |  |  |  |  |  |  | 60.4%
